Laboratory results published in PubChem BioAssay.
Inconclusive results are not listed. Calls of active or inactive are those of the source.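 The calls were made as follows, unless noted: active = viability at or below 27.92% in each of two runs, the all-compound median minus 4 SD; inconclusive = no clear call, values can overlap the other calls; inactive = the rest.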

Columns and labels:
[1] = S. cerevisiae growth inhibition in permissive medium (OD615), pilot counter-assay for S. cerevisiae lifespan shortening project, permissive growth control (AID 705;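 active = growth inhibition above 25% in both replicates, a cutoff set 3 SD above the mean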); conditions: OD615, 24 h, at 10 µM, active compounds read high
Procedure, shortened: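 assay system = Saccharomyces cerevisiae strain carrying genetically modified DeaD replicative-lifespan system | technique = absorbance (optical density) at 615 nm | buffer or medium = permissive raffinose/galactose medium | timing = cells pre-grown 4 h, then 24 h compound exposure, 30 °C humidified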

[2] = S. cerevisiae growth inhibition in restrictive medium, OD615, pilot screen, restrictive growth control, yeast lifespan reduction project (AID 706;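 active = growth inhibition above a set limit, 3 SD over mean compound inhibition, in both replicates, cut at about 43% in these data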;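 also: modified DeaD lifespan yeast strain shifted to restrictive glucose medium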); conditions: OD615, 48 h, at 10 µM, active compounds read high
Procedure, shortened: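 System: modified S. cerevisiae. Buffer or medium: CSMM-D glucose medium. Incubation: 4 h pre-growth plus 48 h compound exposure, 30 °C. Detection: absorbance (optical density) measured at 615 nm.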

[3] = doxorubicin toxicity protection in MRP-1 cells – H69AR cells, CellTiter-Glo, duplicate, MRP-1 activator project, pilot screen (AID 807;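 active = viability increase at or above a cutoff of the median across tested compounds plus 3 SD, cut at about 8.5% in these data, passing the limit was not always enough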;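 also: compound pretreatment 18-22 h then 72 h combined with doxorubicin; 0% = doxorubicin alone and 100% = vehicle without doxorubicin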); conditions: H69AR viability with doxorubicin, CellTiter-Glo luminescence; at 10 µM; active compounds read high
[4] = viability of HCT116 without oncogenic beta-catenin – human colon tumor cells, pilot screen (AID 823;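 active = cell viability at or below a set limit in both duplicate runs, the limit being the all-compound median minus 4 SD, cut at about 23% in these data, passing the limit was not always enough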;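 also: 0% = wells killed by 20 µM Hyamine and 100% = untreated DMSO cell wells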); conditions: HCT116 beta-catenin knockout viability, CellTiter-Glo, 60 h; at 10 µM; active compounds read low
[5] = viability of PTEN-null HCT116 cells – cell-based, HCT116 clonal line, CellTiter-Glo, pilot screen (AID 824); conditions: HCT116 PTEN-deleted viability, 60 h, at 10 µM, active compounds read low;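 also: 0% = 20 µM Hyamine control and 100% = vehicle cell control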
[6] = RAM pathway blockade in budding yeast – dse1pr::URA3 reporter, 5-FOA selection, pilot screen (AID 869;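 active = inhibition over a set limit, the all-compound mean plus 3 SD, in both replicate runs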;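 also: 0% = DMSO wells with no growth and 100% = 10 µM 1-NA-PP1 with full growth; RAM network block rescues cells from 5-FOA so hits raise OD615 growth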); conditions: S. cerevisiae dse1pr::URA3 5-FOA growth, OD615, 2 d; at 10 µM; active compounds read high; strain carries analog-sensitive mutant Cbk1 kinase
[7] = RAM signaling pathway blockade in yeast – S. cerevisiae, Pdr1DBD-CYC8 efflux-inhibited sensitized strain, primary screen (AID 1298;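 active = RAM network inhibition above 8.4% in each of two replicates, 3 SD over the compound average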;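 also: 0% = DMSO untreated cells without growth and 100% = 10 µM 1-NA-PP1 full growth; higher means more yeast growth rescued from 5-FOA killing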); conditions: S. cerevisiae cbk1-as DSE1-URA3 strain, 5-FOA growth OD615, 2 d; at 50 µM; active compounds read high

COc1ccc(N(CC(=O)NCc2ccccc2OC)S(=O)(=O)c2c(C)nn(C)c2C)cc1
inactive: growth inhibition [1] -12.2% | growth inhibition [2] -16.1% | viability increase [3] -3.37% | viability [4] 99.6% | viability [5] 95.6% | inhibition [6] 0.135% | RAM network inhibition [7] 2.29%

COc1ccc(-n2nnc3c(=O)n(CC(=O)N4CCC(Cc5ccccc5)CC4)cnc32)cc1
inactive: growth inhibition [1] 0.065% | growth inhibition [2] -3.95% | viability increase [3] -1.03% | viability [4] 80.2% | viability [5] 80.3% | inhibition [6] 2.54% | RAM network inhibition [7] 5.24%

O=C(NCCCc1ccccc1)c1ccncc1
inactive: growth inhibition [1] 1.08% | growth inhibition [2] 0.81% | viability increase [3] -0.23% | viability [4] 98.4% | viability [5] 99.4% | inhibition [6] 0.45% | RAM network inhibition [7] 6.46%

CC1=C(C(=O)Nc2ccccc2C)C(c2ccccc2)NC(=O)N1 (stereo not given)
inactive: growth inhibition [1] 0.05% | growth inhibition [2] -7.71% | viability increase [3] -1.25% | viability [4] 97.9% | viability [5] 97.9% | inhibition [6] 1.01% | RAM network inhibition [7] 2.69%

Cc1ccc(NC(=O)c2cc(-c3cccc(O)c3)on2)cc1C
inactive: growth inhibition [1] -19.1% | growth inhibition [2] -5.78% | viability increase [3] -0.54% | viability [4] 92.1% | viability [5] 87% | inhibition [6] 3.14% | RAM network inhibition [7] 4.28%

CCCCCn1c(=O)[nH]c2c(c1=O)CCC2
inactive: growth inhibition [1] 2.71% | growth inhibition [2] -0.545% | viability increase [3] 1.82% | viability [4] 101% | viability [5] 100% | inhibition [6] -0.56% | RAM network inhibition [7] 0.26%

Cc1cc(Nc2ccc(F)cc2Cl)n2ncnc2n1
inactive: growth inhibition [1] -7.73% | growth inhibition [2] 2.61% | viability increase [3] -2.45% | viability [4] 103% | viability [5] 95.1% | inhibition [6] -0.7% | RAM network inhibition [7] 1.89%

CC1CCCC(NC(=O)Cn2cc3c(n2)CCCCC3)C1C (stereo not given)
inactive: growth inhibition [1] -16% | growth inhibition [2] -6.99% | viability increase [3] 0.62% | viability [4] 95.7% | viability [5] 90.8% | inhibition [6] -0.355% | RAM network inhibition [7] 0.1%

Cc1cc(S(=O)(=O)N2CCN(c3ccc(F)cc3)CC2)c(C)s1
inactive: growth inhibition [1] -13.9% | growth inhibition [2] -7.43% | viability increase [3] -3.11% | viability [4] 60.9% | viability [5] 60.3% | inhibition [6] 1.69% | RAM network inhibition [7] 9.84%

O=S(=O)(Nc1cccc(-c2nc3cccnc3s2)c1)c1ccc2c(c1)OCCO2
inactive: growth inhibition [1] -0.93% | growth inhibition [2] 13.3% | viability increase [3] 0.73% | viability [4] 97.7% | viability [5] 85.3% | inhibition [6] 3.69% | RAM network inhibition [7] 5.51%

O=C(Cn1cnc2c(cnn2-c2ccccc2)c1=O)N1CCOCC1
inactive: growth inhibition [1] -4% | growth inhibition [2] -3.03% | viability increase [3] -0.44% | viability [4] 101% | viability [5] 102% | inhibition [6] 0.17% | RAM network inhibition [7] 1.17%

CCOC(=O)N1CCN(C2CC(=O)N(c3ccccc3)C2=O)CC1 (stereo not given)
inactive: growth inhibition [1] 4.38% | growth inhibition [2] 10.5% | viability increase [3] 0.58% | viability [4] 100% | viability [5] 101% | inhibition [6] 0.005% | RAM network inhibition [7] -0.04%

Cc1ccc(-c2nc(CS(=O)CC(=O)NC3CCC(C)CC3)c(C)o2)cc1 (stereo not given)
inactive: growth inhibition [1] 2.73% | growth inhibition [2] 11.8% | viability increase [3] 1.29% | viability [4] 84.8% | viability [5] 94.8% | inhibition [6] 0.76% | RAM network inhibition [7] 2.42%

CCOc1ccccc1NC(=O)N1CCCC1C(=O)Nc1ccc(-n2cnnn2)c(C)c1 (stereo not given)
inactive: growth inhibition [1] -11.3% | growth inhibition [2] -16.2% | viability increase [3] 0.16% | viability [4] 102% | viability [5] 97.9% | inhibition [6] 1.86% | RAM network inhibition [7] 2.1%

O=C(O)CCCC(=O)Nc1ccc(Cl)c(Cl)c1
inactive: growth inhibition [1] 4.12% | growth inhibition [2] -2% | viability increase [3] -0.13% | viability [4] 95.4% | viability [5] 98.1% | inhibition [6] 0.165% | RAM network inhibition [7] 1.64%
